From ChEMBL document CHEMBL3393046, “Conformationally-locked N-glycosides: exploiting long-range non-glycone interactions in the design of pharmacological chaperones for Gaucher disease” (Eur J Med Chem, 2015)
Active and inactive are the calls of the source. The calls are words filed in the database; no cut-off is given here.

Assays:
Saccharomyces bayanus = assay: Inhibition of yeast alpha-glucosidase at 2 mM incubated for 10 to 30 mins using p-nitrophenyl alpha-D-glycopyranoside substrate by spectrophotometry
Method in brief: (§1)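 Reaction started by adding enzyme to substrate, without or with various inhibitor concentrations, in phosphate or phosphate-citrate buffer (α/β-mannosidase, amyloglucosidase) at each enzyme's optimal pH. Incubation 10–30 min at 37 °C (55 °C for amyloglucosidase), timed for 10–20% conversion. Stopped with 1 M Na₂CO₃, or for trehalase by heating then GLC-Trinder. Absorbance 405 nm (trehalase 492 nm). Approximate Ki from fixed substrate near Km.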

Homo sapiens = organism: Homo sapiens; assay: Inhibition of alpha-galactosidase (unknown origin) by spectrophotometry
Aspergillus niger = assay: Inhibition of Aspergillus niger amyloglucosidase at 2 mM incubated for 10 to 30 mins by spectrophotometry; method in brief: as §1
[1] = molecular target: T1, Alpha-mannosidase (Canavalia ensiformis) (UniProt C0HJB3); assay: Inhibition of jack bean alpha-mannosidase at 2 mM incubated for 10 to 30 mins by spectrophotometry; method in brief: as §1
T1 sequence (whole entry): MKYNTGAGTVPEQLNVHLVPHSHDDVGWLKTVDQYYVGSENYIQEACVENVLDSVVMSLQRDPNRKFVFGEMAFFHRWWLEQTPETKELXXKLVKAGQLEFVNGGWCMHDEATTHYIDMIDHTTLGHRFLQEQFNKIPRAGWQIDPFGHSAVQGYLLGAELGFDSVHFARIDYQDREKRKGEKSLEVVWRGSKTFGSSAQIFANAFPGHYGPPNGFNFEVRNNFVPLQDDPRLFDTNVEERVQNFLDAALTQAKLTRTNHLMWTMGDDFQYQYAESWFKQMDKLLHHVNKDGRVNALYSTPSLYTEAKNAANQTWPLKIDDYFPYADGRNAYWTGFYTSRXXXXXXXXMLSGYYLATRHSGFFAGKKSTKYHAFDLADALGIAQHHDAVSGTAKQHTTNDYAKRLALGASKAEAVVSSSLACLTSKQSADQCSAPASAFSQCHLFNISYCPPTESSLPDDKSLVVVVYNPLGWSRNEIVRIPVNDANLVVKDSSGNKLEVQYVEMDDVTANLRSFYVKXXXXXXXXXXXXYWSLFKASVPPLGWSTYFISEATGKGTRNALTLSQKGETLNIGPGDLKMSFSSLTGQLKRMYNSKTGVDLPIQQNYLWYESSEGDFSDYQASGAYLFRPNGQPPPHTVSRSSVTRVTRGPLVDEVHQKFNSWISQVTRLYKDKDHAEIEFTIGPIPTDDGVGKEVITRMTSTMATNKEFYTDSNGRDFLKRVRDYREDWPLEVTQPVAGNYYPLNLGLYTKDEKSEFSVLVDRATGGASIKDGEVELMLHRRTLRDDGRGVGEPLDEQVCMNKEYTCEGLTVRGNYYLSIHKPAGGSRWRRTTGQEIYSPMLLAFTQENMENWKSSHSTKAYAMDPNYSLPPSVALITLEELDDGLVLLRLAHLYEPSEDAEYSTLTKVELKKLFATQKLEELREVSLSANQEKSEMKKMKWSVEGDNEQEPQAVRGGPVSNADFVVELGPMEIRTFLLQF

[2] = molecular target: Beta-galactosidase (Escherichia coli K-12) (UniProt P00722); assay: Inhibition of Escherichia coli beta-galactosidase at 2 mM incubated for 10 to 30 mins using o-nitrophenyl beta-D-galactopyranoside substrate by spectrophotometry; method in brief: as §1
Beta-galactosidase (Escherichia coli K-12), sequence (P00722 whole entry): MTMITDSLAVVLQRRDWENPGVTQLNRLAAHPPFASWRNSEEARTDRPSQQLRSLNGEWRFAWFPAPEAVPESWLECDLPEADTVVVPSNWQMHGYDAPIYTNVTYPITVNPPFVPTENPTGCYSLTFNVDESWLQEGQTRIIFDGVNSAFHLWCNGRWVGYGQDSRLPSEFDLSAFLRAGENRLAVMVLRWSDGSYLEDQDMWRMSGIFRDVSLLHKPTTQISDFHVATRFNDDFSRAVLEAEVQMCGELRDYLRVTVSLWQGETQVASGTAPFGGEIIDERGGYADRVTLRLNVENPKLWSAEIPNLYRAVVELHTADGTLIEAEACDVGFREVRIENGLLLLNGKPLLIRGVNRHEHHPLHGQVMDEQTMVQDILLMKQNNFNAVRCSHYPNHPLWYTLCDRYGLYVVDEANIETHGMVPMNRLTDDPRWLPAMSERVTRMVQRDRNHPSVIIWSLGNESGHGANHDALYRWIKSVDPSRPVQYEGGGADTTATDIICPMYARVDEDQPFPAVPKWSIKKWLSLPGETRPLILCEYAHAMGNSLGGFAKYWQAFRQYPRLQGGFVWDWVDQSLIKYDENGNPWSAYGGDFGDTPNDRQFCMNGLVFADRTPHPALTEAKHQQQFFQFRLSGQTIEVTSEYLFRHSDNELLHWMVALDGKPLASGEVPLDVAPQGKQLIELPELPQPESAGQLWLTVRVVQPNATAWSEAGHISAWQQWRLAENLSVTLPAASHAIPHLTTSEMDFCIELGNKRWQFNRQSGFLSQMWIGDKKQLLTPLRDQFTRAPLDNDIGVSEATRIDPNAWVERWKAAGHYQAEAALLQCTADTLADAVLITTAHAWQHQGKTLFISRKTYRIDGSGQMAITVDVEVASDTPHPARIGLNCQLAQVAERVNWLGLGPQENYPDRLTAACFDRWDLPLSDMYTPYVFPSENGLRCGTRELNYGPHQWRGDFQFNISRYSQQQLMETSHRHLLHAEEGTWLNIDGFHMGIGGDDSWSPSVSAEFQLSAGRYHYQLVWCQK

[3] = molecular target: T2, Lysosomal acid glucosylceramidase (Homo sapiens, UniProt P04062); assay: Inhibition of human beta-glucocerebrosidase at pH 5.0 by spectrophotometry
T2 sequence (P04062 whole entry): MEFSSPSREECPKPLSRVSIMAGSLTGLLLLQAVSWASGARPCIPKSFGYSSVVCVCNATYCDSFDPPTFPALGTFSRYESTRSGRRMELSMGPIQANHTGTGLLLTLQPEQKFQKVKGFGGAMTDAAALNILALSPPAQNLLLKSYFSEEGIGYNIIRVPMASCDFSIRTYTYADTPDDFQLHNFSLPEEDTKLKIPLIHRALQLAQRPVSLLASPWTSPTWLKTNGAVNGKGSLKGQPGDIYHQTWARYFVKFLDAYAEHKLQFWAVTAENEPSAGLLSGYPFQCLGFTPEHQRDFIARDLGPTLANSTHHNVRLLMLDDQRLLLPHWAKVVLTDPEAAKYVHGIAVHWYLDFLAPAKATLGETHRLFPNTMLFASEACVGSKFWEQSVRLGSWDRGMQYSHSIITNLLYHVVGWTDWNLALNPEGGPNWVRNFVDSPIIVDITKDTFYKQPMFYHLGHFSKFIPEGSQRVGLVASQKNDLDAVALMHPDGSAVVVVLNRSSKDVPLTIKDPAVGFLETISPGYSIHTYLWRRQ

[4] = molecular target: T2, Lysosomal acid glucosylceramidase; assay: Inhibition of human beta-glucocerebrosidase at pH 7.0 by spectrophotometry
Prunus dulcis = assay: Inhibition of almonds beta-glucosidase at 2 mM incubated for 10 to 30 mins using p-nitrophenyl beta-D-glycopyranoside substrate by spectrophotometry; method in brief: as §1
[5] = molecular target: Lysosomal alpha-glucosidase (Homo sapiens) (UniProt P10253); assay: Inhibition of alpha-glucosidase (unknown origin) by spectrophotometry
[6] = molecular target: T3, Uncharacterized protein (Sus scrofa) (UniProt I3LIR5); assay: Inhibition of pig kidney trehalase at 2 mM incubated for 10 to 30 mins using alpha,alpha'-trehalose substrate by spectrophotometry; method in brief: as §1
T3 sequence (whole entry): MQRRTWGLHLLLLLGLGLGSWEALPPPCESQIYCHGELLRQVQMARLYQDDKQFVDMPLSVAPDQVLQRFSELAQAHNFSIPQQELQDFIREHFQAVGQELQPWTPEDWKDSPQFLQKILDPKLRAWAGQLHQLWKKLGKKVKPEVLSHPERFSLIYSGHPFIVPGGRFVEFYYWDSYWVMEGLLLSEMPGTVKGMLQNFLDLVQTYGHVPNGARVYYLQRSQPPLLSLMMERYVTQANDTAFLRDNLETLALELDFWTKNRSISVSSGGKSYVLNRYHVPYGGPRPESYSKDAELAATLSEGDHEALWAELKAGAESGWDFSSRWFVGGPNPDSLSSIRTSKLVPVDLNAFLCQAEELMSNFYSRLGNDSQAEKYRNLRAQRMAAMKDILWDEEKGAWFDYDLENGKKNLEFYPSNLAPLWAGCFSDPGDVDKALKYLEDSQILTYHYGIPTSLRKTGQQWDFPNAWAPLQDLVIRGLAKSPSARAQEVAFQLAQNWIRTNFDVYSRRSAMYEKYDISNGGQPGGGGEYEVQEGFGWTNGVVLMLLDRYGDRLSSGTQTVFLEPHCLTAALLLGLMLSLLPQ

Penicillium decumbens = assay: Inhibition of Penicillium decumbens naringinase at 2 mM incubated for 10 to 30 mins using substrate by spectrophotometry; method in brief: as §1
[7] = molecular target: Alpha-galactosidase (Coffea arabica) (UniProt Q42656); assay: Inhibition of green coffee alpha-galactosidase at 2 mM incubated for 10 to 30 mins using p-nitrophenyl alpha-D-glycopyranoside substrate by spectrophotometry; method in brief: as §1
Alpha-galactosidase (Coffea arabica), sequence (Q42656 16-378 limits assumed): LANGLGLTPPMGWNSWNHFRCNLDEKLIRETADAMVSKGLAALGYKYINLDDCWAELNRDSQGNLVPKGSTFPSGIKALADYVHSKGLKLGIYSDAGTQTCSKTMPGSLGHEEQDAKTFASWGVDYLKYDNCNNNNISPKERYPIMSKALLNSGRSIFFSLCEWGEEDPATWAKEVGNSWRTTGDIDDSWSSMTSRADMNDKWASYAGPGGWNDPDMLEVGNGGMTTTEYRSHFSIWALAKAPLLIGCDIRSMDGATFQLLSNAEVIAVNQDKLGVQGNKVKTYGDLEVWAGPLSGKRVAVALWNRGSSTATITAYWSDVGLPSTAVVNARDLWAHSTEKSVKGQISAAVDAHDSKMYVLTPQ

Saccharomyces cerevisiae = assay: Inhibition of yeast isomaltase at 2 mM incubated for 10 to 30 mins by spectrophotometry; method in brief: as §1

Structure (SMILES) | inhibition (Saccharomyces bayanus) | inhibition (Homo sapiens) | inhibition (Aspergillus niger) | inhibition [1] | inhibition [2] | IC50 ([3]; read-out: IC50) [µM] | IC50 ([4]; read-out: IC50) [µM] | inhibition (Prunus dulcis) | inhibition [5] | inhibition [6] | inhibition (Penicillium decumbens) | inhibition [7] | inhibition (Saccharomyces cerevisiae) | IC50 [3] | IC50 [4]
OC[C@H]1O[C@@H]2N=C(SCCCCCCCCCCCCCCCCF)O[C@@H]2[C@@H](O)[C@@H]1O | inactive | inactive | inactive | inactive | inactive | 27 | 3.9 | inactive | inactive | inactive | inactive | inactive | inactive |  | 
OC[C@H]1O[C@@H]2N=C(SCCCCCCCCCCCCCCCCSC3=N[C@H]4O[C@H](CO)[C@@H](O)[C@H](O)[C@H]4O3)O[C@@H]2[C@@H](O)[C@@H]1O | inactive | inactive | inactive | inactive | inactive |  |  | inactive | inactive | inactive | inactive | inactive | inactive | Not Active | Not Active
COC(=O)CCCCCCCCCCCCCCCSC1=N[C@H]2O[C@H](CO)[C@@H](O)[C@H](O)[C@H]2O1 | inactive | inactive | inactive | inactive | inactive | 300 | 33 | inactive | inactive | inactive | inactive | inactive | inactive |  | 
OCCCCCCCCCCCCCCCCSC1=N[C@H]2O[C@H](CO)[C@H](O)[C@H](O)[C@H]2O1 | inactive | inactive | inactive | inactive | inactive |  |  | inactive | inactive | inactive | inactive | inactive | inactive | Not Active | Not Active
